Screens (PubChem)
The list is not random: actives were taken first. Their share in the collection is about 3.5%.
PGC1a acetyl inh = inhibitors of PGC1a acetylation signal, primary screen, cell-based, U2OS, AlphaScreen, inhibitor mode. AlphaScreen anti-acetyl-lysine; with virally co-expressed GCN5 acetyltransferase. inhibition, % at 15.6 µM. hit rate 0.17% among 350,000. AID 651687, 2012;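 active = every replicate shows inhibition of at least 40%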
Ecoli rRNA inh = reduced GFP signal of wild-type E. coli, primary screen, bacterial rRNA inhibitor project, GFP/RFP fluorescence, OD600, single point. E. coli WT GFP vs humanized-ribosome RFP mutants, 24 h; active compounds read low; DMSO median 0, no signal -100. GFP signal change (wild-type ribosome), % (no concentration beside the values). hit rate 1.6% among 350,000. AID 720706, 2013;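 active = significant combined selectivity score with lowered wild-type GFP, culture density cut under 30%, mutant RFP and density less affected; inactive = any of these conditions unmet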
FGF22 binding = binders of human FGF22 protein, primary screen, FGF22 synaptogenesis inhibitor project, biophysical, thermal shift, single point | Fibroblast growth factor 22 (Homo sapiens), Q9HCT0 | recombinant FGF22 thermal shift, SYPRO orange fluorescence; percent of sucrose octasulfate shift, DMSO zero | activity (Tm shift, normalised), % at 9.99 µM | hit rate 1.5% among 340,000;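 active = mean Tm shift, scaled 0 neutral to 100 positive control, at about 1.3% or above, every replicate too, limit read from the data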
ERAP1 HTS inh = human ERAP1 aminopeptidase inhibitors, primary screen, biochemical, single point, plate reader | recombinant ERAP1, Leu-AMC fluorescence, 60 min | inhibition, % at 10.7 µM | hit rate 0.15% among 340,000;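 active = mean replicate inhibition of at least 30%, or all replicates individually reaching that 30% level; inactive = mean below 30% and not every replicate reaching it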
Target sequence (Q9NZ08 whole entry, looked up): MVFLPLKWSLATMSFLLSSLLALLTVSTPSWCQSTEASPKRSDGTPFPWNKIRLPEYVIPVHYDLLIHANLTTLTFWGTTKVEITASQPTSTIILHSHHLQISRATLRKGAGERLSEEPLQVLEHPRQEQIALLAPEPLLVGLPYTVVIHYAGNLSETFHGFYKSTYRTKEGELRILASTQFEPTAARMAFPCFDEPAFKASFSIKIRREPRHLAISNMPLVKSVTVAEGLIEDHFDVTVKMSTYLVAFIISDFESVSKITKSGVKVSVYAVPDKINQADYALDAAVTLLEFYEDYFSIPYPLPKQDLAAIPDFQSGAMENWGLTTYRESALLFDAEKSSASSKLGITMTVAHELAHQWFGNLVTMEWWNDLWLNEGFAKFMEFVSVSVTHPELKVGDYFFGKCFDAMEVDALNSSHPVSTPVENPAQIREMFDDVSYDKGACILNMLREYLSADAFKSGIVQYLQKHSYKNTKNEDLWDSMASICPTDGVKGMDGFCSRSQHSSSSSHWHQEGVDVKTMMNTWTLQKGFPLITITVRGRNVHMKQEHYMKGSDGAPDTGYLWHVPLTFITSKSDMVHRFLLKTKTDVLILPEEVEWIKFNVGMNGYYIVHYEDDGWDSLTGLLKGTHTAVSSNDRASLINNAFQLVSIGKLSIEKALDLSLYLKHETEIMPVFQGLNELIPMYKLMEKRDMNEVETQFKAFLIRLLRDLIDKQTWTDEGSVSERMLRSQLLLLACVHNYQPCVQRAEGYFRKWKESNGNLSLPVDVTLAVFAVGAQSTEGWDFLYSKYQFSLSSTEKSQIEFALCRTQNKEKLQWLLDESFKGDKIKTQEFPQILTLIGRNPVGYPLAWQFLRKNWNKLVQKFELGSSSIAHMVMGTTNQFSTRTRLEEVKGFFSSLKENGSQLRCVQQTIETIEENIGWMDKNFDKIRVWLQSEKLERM
Cneo AK release = Cryptococcus neoformans cell lysis inducers, primary screen, AK release luminescence, single concentration. C. neoformans lysis, adenylate kinase release luminescence, 4 h; normalised: neutral wells 0, clomiphene wells 100. lysis activity, % at 15 µM. hit rate 0.2% among 360,000;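 active = mean lysis activity across replicates of at least 80%, whatever share of replicates individually reach that level; inactive = mean lysis activity below 80%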
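Schedule: static 4 h at 37 °C with compound, 1 h detection; system: C. neoformans cells; benchmarks: Clomiphene as positive control; buffer or medium: fresh YPD medium; measure: luminescence rise reflecting yeast cell lysis; measured by: luminescent adenylate kinase detection reagent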
HIV Env fusion = inhibitors of HIV-1 Env-driven cell-cell fusion, primary screen, HeLa-JRFL effector, CEM21 target cells, luciferase; inhibition, % at 12.3 µM; hit rate 1.1% among 360,000; AID 651610, 2012;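 active = mean replicate inhibition score of at least 50 and every replicate individually at or above 50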
A number is an active result; i = inactive; ? = inconclusive; nt = not tested or not shown; [ ] = remark or other dose.

SMILES	PGC1a acetyl inh	Ecoli rRNA inh	FGF22 binding	ERAP1 HTS inh	Cneo AK release	HIV Env fusion
COc1ccc(C(=O)C2CCCN(C(=O)COc3ccc(C(C)=O)cc3)C2)cc1F (stereo not given)	i	i	43.7	i	nt	i
Cc1ccc(Nc2n[nH]c(=S)s2)cc1F	nt	i	45.8	i	nt	i
COc1ccc(-c2csc(NC(=O)C3CC(=O)N(Cc4ccco4)C3)n2)cc1 (stereo not given)	i	i	i	i	nt	i
Cc1ccccc1CC1(CO)CCCN(Cc2ccc(C#CC(C)(C)O)cc2)C1 (stereo not given)	nt	nt	43	i	nt	i
O=C(NCCNC(=O)c1ccc(-c2ccc(Cl)c(Cl)c2)o1)c1cnccn1	i	i	i	i	i	i
C[C@H](CO)N1C[C@H](C)[C@@H](CN(C)Cc2ccc(C(F)(F)F)cc2)Oc2ccc(NS(=O)(=O)c3ccc(F)cc3)cc2C1=O	103.3	i	i	i	i	i
O=C(Nc1ccc(S(=O)(=O)Nc2ncccn2)cc1)c1cnc(Cl)c(Cl)c1	i	i	i	i	nt	i
Clc1ccccc1N1CCN(Cc2c[nH]c3ccccc23)CC1	i	-45	i	i	i	i
CC(=O)OCC1=C(C(=O)O)N2C(=O)C(NC(=O)c3ccc(COc4cccc(Cl)c4Cl)o3)C2SC1 (stereo not given)	nt	-26.5	i	i	i	i
COc1ccc(CNC(=O)C[C@H]2C=C[C@H](NS(=O)(=O)c3cccc(OC)c3)[C@H](CO)O2)cc1	i	nt	i	i	nt	i
C[C@@H]1CN([C@@H](C)CO)C(=O)c2cc(NC(=O)Nc3ccc4c(c3)OCO4)ccc2O[C@H]1CN(C)S(=O)(=O)c1ccc(F)cc1	i	i	i	i	i	i
COC(=O)c1c(C(=O)OC)c(-c2ccc(Cl)c(Cl)c2)n2c1CCC2	i	-29.4	i	i	nt	nt
Cc1ccc(C(=O)Nc2ccc(O)cc2C(=O)O)cc1	i	nt	nt	nt	i	i
CCOC(=O)[C@H]1[C@H]2COc3ccc(Br)cc3[C@H]2N2C(=O)CN(CCc3c[nH]c4ccccc34)C(=O)[C@@]12C	nt	i	i	i	i	nt
N#C/C(C(=O)NCCc1ccccc1)=C1/N=C(NC(=O)c2cccs2)c2ccccc21	nt	i	i	i	nt	i
O=C(c1ccccc1F)N1N=C(C(F)(F)F)CC1(O)c1ccccc1 (stereo not given)	i	nt	i	i	i	i
CN(C)c1ccc(C(=S)N2CCCCC2)cc1	i	i	43	i	i	i
N#C/C(=C(/O)CSc1ncn[nH]1)c1nc2ccccc2[nH]1	nt	i	43.7	i	nt	i
CCn1cc(CN2CCc3c([nH]c4ccccc34)C2c2cccc(OC)c2OC)c(C)n1 (stereo not given)	i	i	44	i	i	i
CC(C)(C)OC(=O)[C@H](Cc1ccccc1)NC(=O)c1nc[nH]c1C(=O)N[C@@H](Cc1ccccc1)C(=O)OC(C)(C)C	i	i	i	i	i	74.3
CC1=C(C(=O)OC(C)C)C(c2ccc(Cl)cc2)n2c(sc(=Cc3ccc(OCC(=O)O)cc3)c2=O)=N1 (stereo not given)	nt	i	4.2	nt	i	i
CCCCC(C(=O)O)C(C)CC(=O)Nc1nncs1 (stereo not given)	?	i	43.1	i	i	i
COc1ccc(NC(=O)N(C)C[C@H]2OCCCC[C@@H](C)Oc3ccc(N(C)C)cc3C(=O)N([C@H](C)CO)C[C@H]2C)cc1	i	i	i	i	111.6	i
Cc1ccccc1C(=O)NCc1nnc(SCC(=O)N2c3ccccc3Sc3ccccc32)n1C	i	nt	nt	nt	i	i
COc1ccccc1C#Cc1ccc2c(c1)O[C@@H](CN(C)Cc1cccnc1)[C@@H](C)CN([C@@H](C)CO)S2(=O)=O	i	i	i	i	i	nt
SMILES	PGC1a acetyl inh	Ecoli rRNA inh	FGF22 binding	ERAP1 HTS inh	Cneo AK release	HIV Env fusion
O=C(NCCN1C(=O)S/C(=C\c2ccccc2F)C1=O)C1CCCN1C(=O)c1cccs1 (stereo not given)	nt	i	i	i	nt	i
CCC(C(=O)NCCc1ccc(C)cc1)n1nc(C)c2c(C)n(-c3ccccc3)nc2c1=O (stereo not given)	i	-21	i	i	i	i
CN(Cc1c(C(=O)N2CCc3ccccc3C2)nc2ccc(Cl)cn12)C(C1CC1)C1CC1	nt	i	43	i	nt	i
Cc1cccc(N(C(=O)Nc2ccc(Cl)cc2)C2=NCC(C)S2)n1 (stereo not given)	i	-28.7	i	i	i	i
COc1ccccc1C#Cc1ccc2c(c1)O[C@@H](CN(C)Cc1ccncc1)[C@H](C)CN([C@H](C)CO)S2(=O)=O	i	i	i	i	i	52[16.7 µM]
Cc1ccccc1C(=O)N[C@H](C(=O)N1CCC[C@H]1C(=O)NCc1ccccc1)c1ccccc1	nt	i	i	i	nt	56
CCOc1ccc2[nH]c3c(NCCC(C)C)ncnc3c2c1	nt	i	i	i	i	i
Cc1ccc(C)c(NC(=O)c2ccc[n+](Cc3ccc([N+](=O)[O-])cc3)c2)c1	i	nt	nt	nt	i	nt
Clc1cccc(Cc2c(-c3cccc(Cl)c3)nc3ccc(Br)cn23)c1	i	-23	i	i	i	i
Cc1ccc(S(=O)(=O)N2C[C@]3(O)C[C@@H]4C(=O)N(c5ccccc5)C(=O)[C@@H]4C[C@]3(OC(=O)Nc3c(C)noc3C)C2)cc1	i	i	i	i	i	i
C[C@H](CO)N1C[C@H](C)[C@H](CN(C)Cc2ccc(C(F)(F)F)cc2)OCCCC[C@H](C)Oc2ccc(NC(=O)Nc3ccc(C(F)(F)F)cc3)cc2C1=O	i	i	i	nt	i	66[16.7 µM]
O=C(CSc1ncn(-c2ccccc2)n1)c1cccs1	i	nt	nt	nt	i	i
COc1ccccc1Nc1nc(Cl)nc(Nc2ccccc2OC)n1	nt	i	i	i	nt	i
O=S(=O)(Nc1nc2ccccc2nc1Nc1cccc(S(=O)(=O)N2CCCCC2)c1)c1ccccc1	nt	i	i	i	i	77
CCc1ccc(CNC(=O)c2nn(C)c3c2CS(=O)(=O)c2ccccc2-3)cc1	i	i	68	i	i	i
Cc1ccc(NC(=O)Nc2ccon2)cc1Cl	nt	-34	i	i	i	i
COc1cc2nc(NC(=O)c3ccccc3)sc(=O)c2cc1OC	i	i	i	i	i	59.3
O=C(CNC(=O)c1ccccc1F)NCCOc1ccccc1Cl	i	i	43.0	i	i	i
CC1(C(=O)Nc2ccc3c(c2)OCCO3)CCN1C(=O)c1ccccc1CCc1ccccc1 (stereo not given)	nt	i	i	i	i	i
N=C1C(=O)OCC1c1ccccc1NC(=O)c1ccccc1 (stereo not given)	nt	i	i	i	nt	i
CC(C)c1nc(SCC(=O)c2ccc(F)cc2)c2ccccc2n1	nt	i	43	i	nt	i
CCN(CC(=O)Nc1c(F)cccc1F)C(=O)Cn1c(=O)cnc2ccccc21	i	i	i	i	i	nt
COCC(C)n1c(SCC(=O)NC(=O)NCc2ccccc2)nc2ccccc2c1=O (stereo not given)	i	i	44	i	i	i
COc1ccc(OCc2cn(CC(=O)c3ccc(O)cc3)nn2)cc1	i	i	i	i	i	nt
Fc1ccc2c(-c3cccc(C(F)(F)F)c3)c(-c3ccccc3)ncc2c1	i	i	i	i	i	69
COc1ccc(Cl)cc1-c1noc([C@@H]2O[C@H](CO)[C@@H](O)[C@H]2O)n1	i	i	i	i	i	i
